{"source": "ChEMBL document CHEMBL1250434", "about": "“A novel achiral seco-cyclopropylpyrido[e]indolone (CPyI) analog of CC-1065 and the duocarmycins: synthesis, DNA interactions, in vivo anticancer and anti-parasitic evaluation” (Bioorg Med Chem, 2010)", "key": {"[1]": {"test_system": "Nucleic Acid", "test": "Binding affinity to pUC18 DNA assessed as DNA alkylating activity after 5 hrs by thermal cleavage assay", "format": "nucleic-acid assay", "conditions": "Escherichia coli", "summary_of_the_method": "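PCR probe from the 749–956 region of pUC18. DNA precipitated and lyophilised, then heated at 90 °C for 30 min in sodium citrate buffer (pH 7.2) to cleave at alkylated adenines. Fragments resolved by electrophoresis.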"}, "[2]": {"test_system": "L1210", "test": "Cytotoxicity against mouse L1210 cells after 3 days by MTT assay", "format": "functional, cell-based", "conditions": "L1210, 72 h", "summary_of_the_method": "(§1)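 Murine tumour cells under continuous drug exposure for 3 days. Growth inhibition measured by MTT assay. IC50 is the concentration inhibiting growth by 50%.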"}, "[3]": {"test": "Cytotoxicity against mouse B16F0 cells after 3 days by MTT assay", "format": "functional, cell-based", "conditions": "B16F0, 72 h", "summary_of_the_method": "as §1"}, "[4]": {"test_system": "Leishmania donovani", "test": "Antimicrobial activity against promastigotes of Leishmania donovani assessed as inhibition of cell proliferation after 72 hrs by alamar blue assay", "format": "functional, organism-based", "summary_of_the_method": "(§2)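 Promastigotes at 5 × 10^4 cells/well in DME-L medium with 10% heat-inactivated FBS, hemin, xanthine and penicillin-streptomycin. Exposed to 0.03 nM to 64 µM compound for 72 h at 26 °C. Alamar blue added, incubated 15 h, dye reduction read by fluorescence ex 530/em 590 nm.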"}, "[5]": {"test_system": "Trypanosoma brucei", "test": "Antimicrobial activity against procyclic form of Trypanosoma brucei 427 assessed as inhibition of cell proliferation after 72 hrs by alamar blue assay", "format": "functional, organism-based", "conditions": "Trypanosoma brucei, 427, 72 h", "summary_of_the_method": "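T. brucei 427 procyclic forms grown in SDM 79 medium with 0.03 nM to 64 µM compound for 72 h at 26 °C. Proliferation read by Alamar blue reduction after a further 15 h, fluorescence ex 530/em 590 nm.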"}, "[6]": {"test_system": "Plasmodium falciparum", "test": "Antimicrobial activity against Plasmodium falciparum infected in human erythrocytes assessed as growth inhibition", "format": "functional, organism-based", "summary_of_the_method": "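P. falciparum grown in human erythrocytes at 3–5% hematocrit in complete medium. In vitro growth assay at six concentrations, in triplicate, in three independent experiments.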"}, "[7]": {"test_system": "Leishmania mexicana", "test": "Antimicrobial activity against promastigotes of Leishmania mexicana assessed as inhibition of cell proliferation after 72 hrs by alamar blue assay", "format": "functional, organism-based", "summary_of_the_method": "as §2"}}, "data": [{"smiles": "COc1cc2cc(C(=O)Nc3cc(N)c4ccccc4c3CCCl)[nH]c2c(OC)c1OC", "note": "[CENTANAMYCIN]", "values": [{"measurement": "Activity", "setting": "[1]", "value": "Dose-dependent effect"}, {"measurement": "IC50", "setting": "[2]", "value": 0.055, "unit": "µM"}, {"measurement": "IC50", "setting": "[3]", "value": 0.027, "unit": "µM"}, {"measurement": "IC50", "setting": "[4]", "value": 0.013, "unit": "µM"}, {"measurement": "IC50", "setting": "[5]", "value": 0.0019, "unit": "µM"}, {"measurement": "IC50", "setting": "[6]", "value": 0.0018, "unit": "µM"}, {"measurement": "IC50", "setting": "[7]", "value": 1.02, "unit": "µM"}]}]}
